{"source": "ChEMBL document CHEMBL1122113", "about": "“Synthesis and antitumor activity of new platinum complexes” (J Med Chem, 1982)", "key": {"L1210 [1]": {"tested_on": "L1210", "experiment": "In vitro inhibition of L1210 leukemia cells growth.", "assay_type": "functional, cell-based", "conditions": "Mus musculus", "how_it_was_run": "(§1)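 Murine L1210 and PDD-resistant L1210/PDD cells kept in McCoy's 5A with 10% fetal calf serum. Compounds in water or Me2SO, or as suspensions, added to inoculated medium; Me2SO at most 0.2% final. Seeding about 5 × 10^4 cells/mL, then 96 h at 37 °C in 5% CO2. Density measured by electronic cell counter. ID50 (µg/mL) from growth inhibition.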"}, "L1210 [2]": {"tested_on": "L1210", "experiment": "In vitro inhibition of PDD resistant subline L1210/PDD growth.", "assay_type": "functional, cell-based", "conditions": "Mus musculus", "how_it_was_run": "as §1"}, "Mus musculus [3]": {"tested_on": "Mus musculus", "experiment": "Activity against L1210 leukemia cells was measured as treated by control on ip administration of 1 mg/kg in mice", "assay_type": "functional, organism-based", "parameters": "dose 1 mg/kg", "conditions": "at 1 mg/kg"}, "Mus musculus [4]": {"tested_on": "Mus musculus", "experiment": "Activity against L1210 leukemia cells was measured as treated by control on ip administration of 10 mg/kg in mice", "assay_type": "functional, organism-based", "parameters": "dose 10 mg/kg", "conditions": "at 10 mg/kg"}, "Mus musculus [5]": {"tested_on": "Mus musculus", "experiment": "Activity against L1210 leukemia cells was measured as treated by control on ip administration of 5 mg/kg in mice", "assay_type": "functional, organism-based", "parameters": "dose 5 mg/kg", "conditions": "at 5 mg/kg"}, "Mus musculus [6]": {"tested_on": "Mus musculus", "experiment": "Activity against L1210 leukemia cells was measured as treated by control on ip administration of 50 mg/kg in mice;Toxic", "assay_type": "functional, organism-based", "parameters": "dose 50 mg/kg", "conditions": "at 50 mg/kg"}, "Mus musculus [7]": {"tested_on": "Mus musculus", "experiment": "Activity against L1210 leukemia cells was measured as treated by control on ip administration of 0.62 mg/kg in mice", "assay_type": "functional, organism-based", "parameters": "dose 0.62 mg/kg", "conditions": "at 0.62 mg/kg"}, "Mus musculus [8]": {"tested_on": "Mus musculus", "experiment": "Activity against L1210 leukemia cells was measured as treated by control on ip administration of 1.25 mg/kg in mice", "assay_type": "functional, organism-based", "parameters": "dose 1.25 mg/kg", "conditions": "at 1.25 mg/kg"}, "Mus musculus [9]": {"tested_on": "Mus musculus", "experiment": "Activity against L1210 leukemia cells was measured as treated by control on ip administration of 2.5 mg/kg in mice", "assay_type": "functional, organism-based", "parameters": "dose 2.5 mg/kg", "conditions": "at 2.5 mg/kg"}, "Mus musculus [10]": {"tested_on": "Mus musculus", "experiment": "Activity against L1210 leukemia cells was measured as treated by control on ip administration of 20 mg/kg in mice", "assay_type": "functional, organism-based", "parameters": "dose 20 mg/kg", "conditions": "at 20 mg/kg"}, "Mus musculus [11]": {"tested_on": "Mus musculus", "experiment": "Activity against L1210 leukemia cells was measured as treated by control on ip administration of 40 mg/kg in mice", "assay_type": "functional, organism-based", "parameters": "dose 40 mg/kg", "conditions": "at 40 mg/kg"}}, "note": "“And” between values parts separate entries of the source, which are not always exact repeats. Identical values can stand only once.", "data": [{"substance": "1-(4-pyridiniumyl)-2-(1-trichloroplatinum-4-pyridiniumyl)ethane", "values": [{"measurement": "ID50", "setting": "L1210 [1]", "result": "> 10", "unit": "µg/mL"}, {"measurement": "ID50", "setting": "L1210 [2]", "result": "> 10", "unit": "µg/mL"}]}, {"substance": "1-(trichloro-dihydroxy)platinum-3-pyridiniumammonium", "values": [{"measurement": "ID50", "setting": "L1210 [1]", "result": 4.5, "unit": "µg/mL"}, {"measurement": "ID50", "setting": "L1210 [2]", "result": "> 10", "unit": "µg/mL"}]}, {"substance": "1-chloroplatinumsulphate-3-pyridiniumammonium", "values": [{"measurement": "ID50", "setting": "L1210 [1]", "result": 4.6, "unit": "µg/mL"}, {"measurement": "ID50", "setting": "L1210 [2]", "result": "> 10", "unit": "µg/mL"}]}, {"substance": "1-methyl-4-trichloroplatinumhexahydropyrazinediium", "values": [{"measurement": "ID50", "setting": "L1210 [1]", "result": 9, "unit": "µg/mL"}, {"measurement": "ID50", "setting": "L1210 [2]", "result": "> 10", "unit": "µg/mL"}]}, {"substance": "1-pentachloroplatinum-3-pyridiniumammonium", "values": [{"measurement": "ID50", "setting": "L1210 [1]", "result": 4.4, "unit": "µg/mL"}, {"measurement": "ID50", "setting": "L1210 [2]", "result": "> 10", "unit": "µg/mL"}]}, {"substance": "1-trichloroplatinum-1,4-diazoniabicyclo[2.2.2]octane", "values": [{"measurement": "ID50", "setting": "L1210 [1]", "result": "> 10", "unit": "µg/mL"}, {"measurement": "ID50", "setting": "L1210 [2]", "result": "> 10", "unit": "µg/mL"}]}, {"substance": "1-trichloroplatinum-3-pyridiniumammonium", "values": [{"measurement": "ID50", "setting": "L1210 [1]", "result": "> 10", "unit": "µg/mL"}, {"measurement": "ID50", "setting": "L1210 [2]", "result": "> 10", "unit": "µg/mL"}]}, {"substance": "1-trichloroplatinum-3-pyridiniumylmethanammonium", "values": [{"measurement": "ID50", "setting": "L1210 [1]", "result": "> 10", "unit": "µg/mL"}, {"measurement": "ID50", "setting": "L1210 [2]", "result": "> 10", "unit": "µg/mL"}, {"measurement": "T/C", "setting": "Mus musculus [3]", "result": 100, "unit": "%"}, {"measurement": "T/C", "setting": "Mus musculus [4]", "result": 125, "unit": "%"}, {"measurement": "T/C", "setting": "Mus musculus [5]", "result": "123% and 138%"}, {"measurement": "T/C", "setting": "Mus musculus [6]", "result": "Toxic"}]}, {"substance": "1-trichloroplatinumhexahydro-1-pyridiniumammonium", "values": [{"measurement": "ID50", "setting": "L1210 [1]", "result": 4.2, "unit": "µg/mL"}, {"measurement": "ID50", "setting": "L1210 [2]", "result": "> 10", "unit": "µg/mL"}]}, {"substance": "1-trichloroplatinumhexahydropyrazinediium", "values": [{"measurement": "ID50", "setting": "L1210 [1]", "result": "> 10", "unit": "µg/mL"}, {"measurement": "ID50", "setting": "L1210 [2]", "result": "> 10", "unit": "µg/mL"}]}, {"substance": "2,5-dimethyl-1-trichloroplatinumhexahydropyrazinediium", "values": [{"measurement": "ID50", "setting": "L1210 [1]", "result": 10, "unit": "µg/mL"}, {"measurement": "ID50", "setting": "L1210 [2]", "result": "> 10", "unit": "µg/mL"}]}, {"substance": "2-(1-ethylhexahydro-2-pyridiniumyl)-1-trichloroplatinumpyridinium", "values": [{"measurement": "ID50", "setting": "L1210 [1]", "result": "> 10", "unit": "µg/mL"}, {"measurement": "ID50", "setting": "L1210 [2]", "result": "> 10", "unit": "µg/mL"}]}, {"substance": "3-(1-methyltetrahydro-1H-2-pyrroliumyl)-1-trichloroplatinumpyridinium", "values": [{"measurement": "ID50", "setting": "L1210 [1]", "result": "> 10", "unit": "µg/mL"}, {"measurement": "ID50", "setting": "L1210 [2]", "result": "> 10", "unit": "µg/mL"}]}, {"substance": "4-trichloroplatinum-4-azoniabicyclo[2.2.2]oct-2-ammonium", "values": [{"measurement": "ID50", "setting": "L1210 [1]", "result": 2, "unit": "µg/mL"}, {"measurement": "ID50", "setting": "L1210 [2]", "result": 5, "unit": "µg/mL"}]}, {"substance": "N-methyl-1-trichloroplatinum-3-pyridiniumylmethanammonium", "values": [{"measurement": "ID50", "setting": "L1210 [1]", "result": "> 10", "unit": "µg/mL"}, {"measurement": "ID50", "setting": "L1210 [2]", "result": "> 10", "unit": "µg/mL"}, {"measurement": "T/C", "setting": "Mus musculus [7]", "result": 110, "unit": "%"}, {"measurement": "T/C", "setting": "Mus musculus [8]", "result": 122, "unit": "%"}, {"measurement": "T/C", "setting": "Mus musculus [4]", "result": 130, "unit": "%"}, {"measurement": "T/C", "setting": "Mus musculus [9]", "result": 126, "unit": "%"}, {"measurement": "T/C", "setting": "Mus musculus [10]", "result": 133, "unit": "%"}, {"measurement": "T/C", "setting": "Mus musculus [5]", "result": 120, "unit": "%"}]}, {"substance": "ethyl(1-trichloroplatinum-2-pyridiniumyl)ammonium", "values": [{"measurement": "ID50", "setting": "L1210 [1]", "result": "> 10", "unit": "µg/mL"}, {"measurement": "ID50", "setting": "L1210 [2]", "result": "> 10", "unit": "µg/mL"}]}, {"substance": "ethyl(1-trichloroplatinum-2-pyridiniumylmethyl)ammonium", "values": [{"measurement": "ID50", "setting": "L1210 [1]", "result": "> 10", "unit": "µg/mL"}, {"measurement": "ID50", "setting": "L1210 [2]", "result": "> 10", "unit": "µg/mL"}, {"measurement": "T/C", "setting": "Mus musculus [4]", "result": 139, "unit": "%"}, {"measurement": "T/C", "setting": "Mus musculus [9]", "result": 119, "unit": "%"}, {"measurement": "T/C", "setting": "Mus musculus [10]", "result": 140, "unit": "%"}, {"measurement": "T/C", "setting": "Mus musculus [11]", "result": 148, "unit": "%"}, {"measurement": "T/C", "setting": "Mus musculus [5]", "result": 122, "unit": "%"}]}]}
